This note sets out measurements from ChEMBL document CHEMBL1126806, “Iron (III)-chelating resins. 3. Synthesis, iron (III)-chelating properties, and in vitro antibacterial activity of compounds containing 3-hydroxy-2-methyl-4(1H)-pyridinone ligands” (1993).

In test [1] the test system is Listeria innocua. Description: Tested for growth inhibition against Listeria inocua. Format: functional. The arrangement: concentration or dose not given beside the values. In a few lines: (§1)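 Broth growth assay in BHI medium; log-phase culture (24 h plate, 1 h then 2 h at 37 °C with shaking) added to tubes with derivative at 20 mM final, 37 °C for 7 h. Starting CFU/mL 2×10^5 (E. coli) or 5×10^5 (L. inocua). Standard plate counts; % inhibition = (ΔCFU 0–7 h control − ΔCFU 0–7 h test)/ΔCFU 0–7 h control.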

Test [2] concerns the target Lactotransferrin (Bos taurus) (UniProt P24627). Kind of test: Tested for iron mobilization from lactoferrin at physiological pH after 24 hours. In outline: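 Lactoferrin fully iron(III)-saturated with FeCl3 in 0.1 M sodium bicarbonate overnight at room temperature (0.78 mM iron); 1.0 mL dialysed against 4 mL chelator (2 mM in 4× PBS) for 24 h at room temperature. Dialysate absorbance at 456 nm, converted by chelator–iron(III) calibration curves; protected derivatives measured after adding an unprotected chelator to the dialysate.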

Test [3] deals with Escherichia coli. Kind of test: Tested for minimum inhibitory concentration against Escherichia coli. Format: functional. In a few lines: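 Agar dilution on BHI agar with 2-fold dilutions; spots of 10^4–10^5 CFU applied by multipoint inoculator, 18 h at 37 °C, growth judged visually.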
The test system of test [4] is Escherichia coli. Kind of test: Tested for growth inhibition against Escherichia coli. The arrangement: concentration or dose not given beside the values. Format: functional. In outline:
as §1

The subject of test [5] is Listeria innocua. Kind of test: Tested for minimum inhibitory concentration against Listeria inocua. The test is classed as functional.

≈ marks a conversion by molar mass, not a printed value.

Lactotransferrin (Bos taurus), sequence (P24627 whole entry): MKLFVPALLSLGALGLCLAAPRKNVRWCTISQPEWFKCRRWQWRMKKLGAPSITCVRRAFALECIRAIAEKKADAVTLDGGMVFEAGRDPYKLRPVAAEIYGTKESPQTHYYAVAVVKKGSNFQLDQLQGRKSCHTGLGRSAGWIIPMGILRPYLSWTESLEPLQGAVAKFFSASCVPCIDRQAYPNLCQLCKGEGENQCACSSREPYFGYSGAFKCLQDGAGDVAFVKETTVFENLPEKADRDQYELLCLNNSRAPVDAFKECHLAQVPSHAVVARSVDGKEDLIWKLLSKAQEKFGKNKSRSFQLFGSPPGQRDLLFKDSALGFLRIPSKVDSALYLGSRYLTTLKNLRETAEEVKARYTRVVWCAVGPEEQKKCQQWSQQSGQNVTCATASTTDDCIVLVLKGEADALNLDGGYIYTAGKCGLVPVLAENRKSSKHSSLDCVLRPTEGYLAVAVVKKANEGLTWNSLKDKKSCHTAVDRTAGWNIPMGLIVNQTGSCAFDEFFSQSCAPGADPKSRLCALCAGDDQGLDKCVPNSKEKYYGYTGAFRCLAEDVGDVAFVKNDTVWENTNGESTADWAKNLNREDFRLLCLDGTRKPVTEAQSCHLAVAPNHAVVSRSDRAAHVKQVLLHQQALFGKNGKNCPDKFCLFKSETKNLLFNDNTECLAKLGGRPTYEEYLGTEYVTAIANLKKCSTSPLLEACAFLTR

Turning to `CCn1ccc(=O)c(OCc2ccccc2)c1C`, the values for the Growth inhibition in the test on Listeria innocua [1] and in the test with Escherichia coli [4] were 72% and 53%, respectively. Moreover, in test [2], the Iron mobilized was found to be 2%. Besides, the MIC in the test with Escherichia coli [3] and with Listeria innocua [5] was 50 mM (≈ 12200 µg/mL) in each case.

As for `Cc1c(O)c(=O)ccn1CCN`, the Growth inhibition is reported as 93% with Listeria innocua [1] and 100% in the test on Escherichia coli [4]. This molecule also yielded an Iron mobilized in test [2] of 60%. Moreover, the MIC with Escherichia coli [3] turned out to be 5 mM (≈ 841 µg/mL); against Listeria innocua [5] it was 25 mM (≈ 4200 µg/mL).

Turning to `C=CC(=O)NCCn1ccc(=O)c(O)c1C`, the Growth inhibition with Listeria innocua [1] worked out at 87%; with Escherichia coli [4] it was 100%. Besides, the Iron mobilized in test [2] was 62%. For the same molecule, the results for the MIC against Escherichia coli [3] and in the test with Listeria innocua [5] were 5 mM (≈ 1110 µg/mL) and 25 mM (≈ 5560 µg/mL), respectively.

On to `CCC(=O)NCCn1ccc(=O)c(O)c1C`, for which the values for the Growth inhibition with Listeria innocua [1] and in the test on Escherichia coli [4] were 86% and 100%, respectively. In addition, the Iron mobilized in test [2] came to 61%. The MIC is 5 mM (≈ 1120 µg/mL) against Escherichia coli [3] and 25 mM (≈ 5610 µg/mL) with Listeria innocua [5].

For `C=C(C)C(=O)NCCn1ccc(=O)c(O)c1C`, the results for the Growth inhibition with Listeria innocua [1] and in the test on Escherichia coli [4] were 90% and 100%, respectively. The molecule also came in with an Iron mobilized in test [2] of 63%. Also, the minimum inhibitory concentration (MIC) against Escherichia coli [3] turned out to be 5 mM (≈ 1180 µg/mL); in the test with Listeria innocua [5], 25 mM (≈ 5910 µg/mL).

Take `CCn1ccc(=O)c(O)c1C`: the values for the Growth inhibition in the test on Listeria innocua [1] and with Escherichia coli [4] were 89% and 100%, respectively. Further, the Iron mobilized in test [2] stood at 71%. The MIC against Escherichia coli [3] was found to be 5 mM (≈ 766 µg/mL); with Listeria innocua [5], 25 mM (≈ 3830 µg/mL).

On to `Cc1c(OCc2ccccc2)c(=O)ccn1CCN`, for which the Growth inhibition is 34% in the test on Listeria innocua [1] and 0% with Escherichia coli [4]. This molecule had an Iron mobilized in test [2] of 4%. Moreover, the MIC in the test on Escherichia coli [3] and in the test with Listeria innocua [5] was 50 mM (≈ 12900 µg/mL) each time.

One may read the MIC as the smallest concentration in the dilution series that meets the test's criterion for growth inhibition.
